Experimental data from ChEMBL document CHEMBL3407469, “Development of benzimidazole derivatives to inhibit HIV-1 replication through protecting APOBEC3G protein” (Eur J Med Chem, 2015).

How the values were obtained:
[1] = Cytotoxicity against human H9 cells by MTS assay; assay type: cell-based
293T = assay: Inhibition of full-length X4 tropic HIV-1 clone pNL4-3 Vif/human APOBEC3G complex transfected in human 293T cells measured at 50 uM after 48 hrs by GFP-based fluorescence assay relative to control; assay type: cell-based
In short: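 This was the primary screen in 293T cells co-transfected with HA-Vif and A3G-GFP plasmids (Lipofectamine 2000) and given a single compound concentration. DMSO-only wells and A3G-GFP-only transfected wells served as controls. GFP was read after 48 h. A3G-GFP MFI fold change was scored as −, none or <1; +, 1–2; ++, 2–3; +++, >3.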

[2] = system: Human immunodeficiency virus 1; assay: Antiviral activity against X4 tropic HIV-1 clone pNL4-3 infected in H9 cells assessed as reduction in p24 antigen after 4 days by ELISA; assay type: functional, organism-based; conditions: Human immunodeficiency virus 1, pNL4-3, H9, 96 h

## CCN(CC)c1ccc(CC(C#N)c2nc3ccccc3[nH]2)cc1 (stereo unspecified)
[1]
  CC50: > 50 µM
293T
  fold change (FC): < 1
[2]
  IC50: > 50 µM

## CCN(CC)c1ccc(/C=C(\C#N)c2nc3ccccc3n2C)cc1
[1]
  CC50: > 50 µM
293T
  fold change (FC): < 1
[2]
  IC50: > 50 µM

## N#C/C(=C\c1ccc(-c2ccccc2)cc1)c1nc2ccccc2[nH]1
[1]
  CC50: > 50 µM
293T
  fold change (FC): < 1
[2]
  IC50: > 50 µM

## CCN(CC)c1ccc(/C=C(\C#N)c2nc3cc(Cl)c(Cl)cc3[nH]2)cc1
[1]
  CC50: > 50 µM
293T
  fold change (FC): > 3
[2]
  IC50: 1.25 µM

## CCN(CC)c1ccc(/C=C(\C#N)c2nc3cc(C(C)(C)C)ccc3[nH]2)cc1
[1]
  CC50: > 50 µM
293T
  fold change (FC): > 3
[2]
  IC50: 1.04 µM

## Cc1ccc(/C=C(\C#N)c2nc3ccccc3[nH]2)cc1
[1]
  CC50: > 50 µM
293T
  fold change (FC): < 1
[2]
  IC50: > 50 µM

## CN(C)c1ccc(/C=C(\C#N)c2nc3ccccc3[nH]2)cc1
[1]
  CC50: > 50 µM
293T
  fold change (FC): 2
[2]
  IC50: 0.51 µM

## CCN(CC)c1ccc(/C=C(\C#N)c2nc3cc(OC)ccc3[nH]2)cc1
[1]
  CC50: > 50 µM
293T
  fold change (FC): 2
[2]
  IC50: 4.42 µM

## N#C/C(=C\c1ccc2[nH]ccc2c1)c1nc2ccccc2[nH]1
[1]
  CC50: > 50 µM
293T
  fold change (FC): > 3
[2]
  IC50: 0.72 µM

## N#C/C(=C\c1ccc2[nH]ncc2c1)c1nc2ccccc2[nH]1
[1]
  CC50: > 50 µM
293T
  fold change (FC): 2
[2]
  IC50: 0.36 µM

## CCN(CC)c1ccc(/C=C(\C#N)c2nc3cc(C(=O)OC)ccc3[nH]2)cc1
[1]
  CC50: > 50 µM
293T
  fold change (FC): 2
[2]
  IC50: 1.68 µM

## CCN(CC)c1ccc(/C=C(\C#N)c2nc3cc(SC)ccc3[nH]2)cc1
[1]
  CC50: > 50 µM
293T
  fold change (FC): 2
[2]
  IC50: 0.75 µM

## COc1cc(/C=C(\C#N)c2nc3ccccc3[nH]2)ccc1N(C)C
[1]
  CC50: > 50 µM
293T
  fold change (FC): 1
[2]
  IC50: 0.29 µM

## CCN(CCO)c1ccc(/C=C(\C#N)c2nc3ccccc3[nH]2)cc1
[1]
  CC50: > 50 µM
293T
  fold change (FC): 1
[2]
  IC50: 6.11 µM

## CS(=O)(=O)c1ccc(/C=C(\C#N)c2nc3ccccc3[nH]2)cc1
[1]
  CC50: > 50 µM
293T
  fold change (FC): < 1
[2]
  IC50: > 50 µM

## COc1cc(/C=C(\C#N)c2nc3ccccc3[nH]2)cc(OC)c1OC
[1]
  CC50: > 50 µM
293T
  fold change (FC): 1
[2]
  IC50: > 50 µM

## CCN(CC)c1ccc(/C=C(\C#N)c2nc3cc(C(F)(F)F)ccc3[nH]2)cc1
[1]
  CC50: > 50 µM
293T
  fold change (FC): 2
[2]
  IC50: 1.13 µM

## CCc1ccc(/C=C(\C#N)c2nc3ccccc3[nH]2)cc1
[1]
  CC50: > 50 µM
293T
  fold change (FC): < 1
[2]
  IC50: > 50 µM

## CCN(CC)c1ccc(/C=C(\C#N)c2nc3cc(Br)ccc3[nH]2)cc1
[1]
  CC50: > 50 µM
293T
  fold change (FC): 2
[2]
  IC50: > 50 µM

## CCN(CC)c1ccc(/C=C(\C#N)c2nc3ccccc3[nH]2)c(O)c1
[1]
  CC50: > 50 µM
293T
  fold change (FC): > 3
[2]
  IC50: 1.5 µM

## CCN(CC)c1ccc(/C=C(\C#N)c2nc3cc(N(C)C)ccc3[nH]2)cc1
[1]
  CC50: > 50 µM
293T
  fold change (FC): 1
[2]
  IC50: 2.68 µM

## N#C/C(=C\c1ccc(N2CCOCC2)cc1)c1nc2ccccc2[nH]1
[1]
  CC50: > 50 µM
293T
  fold change (FC): > 3
[2]
  IC50: > 50 µM

## N#C/C(=C\c1ccc(C(=O)O)cc1)c1nc2ccccc2[nH]1
[1]
  CC50: > 50 µM
293T
  fold change (FC): < 1
[2]
  IC50: > 50 µM

## CCN(CC)c1ccc2cc(-c3nc4ccccc4[nH]3)c(=O)oc2c1
[1]
  CC50: > 50 µM
293T
  fold change (FC): > 3
[2]
  IC50: 0.24 µM

## CCN(CC)c1ccc(/C=C(\C#N)c2nc3ccncc3[nH]2)cc1
[1]
  CC50: > 50 µM
293T
  fold change (FC): 2
[2]
  IC50: 7.3 µM

## CCN(CC)c1ccc(/C=C(\C#N)c2nc3ccccc3s2)cc1
[1]
  CC50: > 50 µM
293T
  fold change (FC): > 3
[2]
  IC50: 5.92 µM

## CCN(CC)c1ccc(/C=C(\C#N)c2nc3cc(Cl)ccc3[nH]2)cc1
[1]
  CC50: > 50 µM
293T
  fold change (FC): 2
[2]
  IC50: > 50 µM

## COc1ccc(/C=C(\C#N)c2nc3ccccc3[nH]2)cc1OC
[1]
  CC50: > 50 µM
293T
  fold change (FC): 1
[2]
  IC50: > 50 µM

## CN(C)c1ccc(/C=C(\C#N)c2nc3ccccc3[nH]2)c(O)c1
[1]
  CC50: > 50 µM
293T
  fold change (FC): > 3
[2]
  IC50: > 50 µM

## CCN(CC)c1ccc(/C=C(\C#N)c2nc3ccccc3o2)cc1
[1]
  CC50: > 50 µM
293T
  fold change (FC): 2
[2]
  IC50: 2.38 µM

## CCCN(CCC)c1ccc(/C=C(\C#N)c2nc3ccccc3[nH]2)cc1
[1]
  CC50: > 50 µM
293T
  fold change (FC): 2
[2]
  IC50: 1.09 µM

## CCN(CC)c1ccc(/C=C(\C#N)c2nc3ccccc3n2CC)cc1
[1]
  CC50: > 50 µM
293T
  fold change (FC): < 1
[2]
  IC50: > 50 µM

## COc1cc(OC)c(OC)cc1/C=C(\C#N)c1nc2ccccc2[nH]1
[1]
  CC50: > 50 µM
293T
  fold change (FC): 1
[2]
  IC50: > 50 µM

## CCN(CC)c1ccc(/C=C(\C#N)c2nc3cc(C)c(C)cc3[nH]2)cc1
[1]
  CC50: > 50 µM
293T
  fold change (FC): > 3
[2]
  IC50: 1.64 µM

## COc1ccc(/C=C(\C#N)c2nc3ccccc3[nH]2)cc1
[1]
  CC50: > 50 µM
293T
  fold change (FC): 2
[2]
  IC50: 2.85 µM

## CC(C)N(c1ccc(/C=C(\C#N)c2nc3ccccc3[nH]2)cc1)C(C)C
[1]
  CC50: > 50 µM
293T
  fold change (FC): 2
[2]
  IC50: 3.3 µM

## N#C/C(=C\c1ccc(N2CCCC2)cc1)c1nc2ccccc2[nH]1
[1]
  CC50: > 50 µM
293T
  fold change (FC): < 1
[2]
  IC50: > 50 µM

## CC(=O)Nc1ccc(/C=C(\C#N)c2nc3ccccc3[nH]2)cc1
[1]
  CC50: > 50 µM
293T
  fold change (FC): < 1
[2]
  IC50: > 50 µM

## CCN(CC)c1cccc(/C=C(\C#N)c2nc3ccccc3[nH]2)c1
[1]
  CC50: > 50 µM
293T
  fold change (FC): < 1
[2]
  IC50: > 50 µM

## N#C/C(=C\c1ccc(-n2ccnc2)cc1)c1nc2ccccc2[nH]1
[1]
  CC50: > 50 µM
293T
  fold change (FC): < 1
[2]
  IC50: > 50 µM

## CC(C)c1ccc(/C=C(\C#N)c2nc3ccccc3[nH]2)cc1
[1]
  CC50: > 50 µM
293T
  fold change (FC): < 1
[2]
  IC50: > 50 µM

## CCN(CC)c1ccc(/C=C(\C#N)c2nc3cc(F)ccc3[nH]2)cc1
[1]
  CC50: > 50 µM
293T
  fold change (FC): > 3
[2]
  IC50: > 50 µM

## CCN(CC)c1ccc(/C=C(\C#N)c2nc3cccnc3[nH]2)cc1
[1]
  CC50: > 50 µM
293T
  fold change (FC): 2
[2]
  IC50: 3.58 µM

## CN1CCN(c2ccc(/C=C(\C#N)c3nc4ccccc4[nH]3)cc2)CC1
[1]
  CC50: > 50 µM
293T
  fold change (FC): < 1
[2]
  IC50: > 50 µM

## CCN(CC)c1ccc(/C=C(\C#N)c2nc3ccccc3n2C2CC2)cc1
[1]
  CC50: > 50 µM
293T
  fold change (FC): < 1
[2]
  IC50: > 50 µM

## CCN(CC)c1ccc(/C=C(\C#N)c2nc3cc(OC(F)(F)F)ccc3[nH]2)cc1
[1]
  CC50: > 50 µM
293T
  fold change (FC): > 3
[2]
  IC50: 1.35 µM

## CCN(CC)c1ccc(/C=C(\C#N)c2nc3cc(C(=O)O)ccc3[nH]2)cc1
[1]
  CC50: > 50 µM
293T
  fold change (FC): 2
[2]
  IC50: > 50 µM
